A short description of experiment [1]: Inhibitory activity against murine sarcoma virus induced transformation of murine C3H/3T3 embryo fibroblasts. In kind it is functional, Mus musculus. The gist of the method:
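Murine C3H/3T3 embryo fibroblasts were seeded at 5 × 10⁵ cells/mL. After 24 h they were infected with 80 focus-forming units of MSV for 90–120 min at 37 °C. The medium was then replaced with fresh medium containing various compound concentrations, and transformation was examined microscopically after 6 days.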

For experiment [2], the system named is Human alphaherpesvirus 2. Kind of experiment: Inhibitory activity against herpes simplex virus type 2 (HSV-2) G strain. The experiment is classed as functional, organism-based. The essentials:
(§1)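 Confluent E6SM cell cultures were inoculated with 100 CCID50 of virus and allowed 1 h for adsorption. Residual virus was then removed, and the cells were incubated with test compound at 400, 200, 100, ... μg/mL. Viral cytopathicity was scored once it reached completion in untreated infected controls.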

Experiment [3] has as its system Human alphaherpesvirus 1. The experiment is described as follows: Inhibitory activity against herpes simplex virus type 1 (HSV-1) McIntyre strain. In kind it is functional, organism-based. The essentials: as §1
Experiment [4] concerns Human alphaherpesvirus 2. The experiment is described as follows: Inhibitory activity against herpes simplex virus type 2 (HSV-2) Lyons strain. The experiment is classed as functional, organism-based. The gist of the method: as §1
The subject of experiment [5] is Cytomegalovirus. The experiment is described as follows: Inhibitory activity against cytomegalovirus (CMV) AD 169 strain. The experiment is classed as functional, organism-based. The conditions noted are these: Human betaherpesvirus 5. The gist of the method: (§2)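 HEL cell cultures, grown to confluence, received 100 CCID50 of virus. After 1 h adsorption, the inoculum was removed and the cultures were incubated with serial concentrations of compound (400, 200, 100, ... μg/mL).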

Experiment [6] deals with Cytomegalovirus. The experiment is described as follows: Inhibitory activity against cytomegalovirus (CMV) Davis strain. In kind it is functional, organism-based. Conditions: Human betaherpesvirus 5. The essentials: as §2
In experiment [7] the test system is Human alphaherpesvirus 1. The experiment is described as follows: Inhibition of herpes simplex virus type 1 (HSV-1) F strain. In kind it is functional, organism-based. The essentials:
as §1

The test system of experiment [8] is Human alphaherpesvirus 1. The experiment is described as follows: Inhibitory activity against herpes simplex virus type 1 (HSV-1) KOS strain. The experiment is classed as functional, organism-based. The gist of the method:
as §1

Experiment [9] deals with Human immunodeficiency virus 1. The experiment is described as follows: Inhibition of human immunodeficiency virus type 1 (HIV-1) induced cytopathogenicity in CEM cells. In kind it is functional, organism-based. The conditions noted are these: Human immunodeficiency virus 1, CCRF-CEM. The essentials: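 CEM cells (~3 × 10⁵ cells/mL) were infected with 100 CCID50 of HIV-1 (IIIB)/mL and plated with dilutions of compound. After 4 days at 37 °C, giant cell formation was assessed microscopically.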
(In general: Damage to the host cells serves as the signal in cytopathic effect assays.)

Experiment [10] can be described thus: Inhibitory activity against herpes simplex virus type 2 (HSV-2) 196 strain. In kind it is functional. The essentials: as §1
For experiment [11], the system named is Human immunodeficiency virus 2. Kind of experiment: Inhibition of human immunodeficiency virus type 2 (HIV-2) induced cytopathogenicity in CEM cells. In kind it is functional, organism-based. The conditions noted are these: Human immunodeficiency virus 2, CCRF-CEM.
For experiment [12], the system named is Vaccinia virus. Kind of experiment: Inhibitory activity against vaccinia virus (VV). The conditions noted are these: Orthopoxvirus vaccinia. In kind it is functional, organism-based. The essentials:
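Confluent E6SM cell cultures were inoculated with 100 CCID50 of virus and left for 1 h adsorption, then residual virus was removed. Cultures were incubated with test compound at serial concentrations (400, 200, 100, ... μg/mL). Virus-induced cytopathicity was scored once it reached completion in untreated infected control cultures.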

Experiment [13] concerns Human immunodeficiency virus 1. The experiment is described as follows: Inhibitory activity of compound against human immunodeficiency virus type 1 (HIV-1) induced cytopathogenicity in MT-4 cells. The conditions noted are these: Human immunodeficiency virus 1, MT4. The experiment is classed as functional, organism-based. The gist of the method: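 Human MT-4 cells (~4 × 10⁵ cells/mL) were infected with 100 CCID50 of HIV-1 (IIIB)/mL and seeded into wells containing compound dilutions. After 5 days at 37 °C, viable cells were counted by trypan blue exclusion in a blood cell counting chamber.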

For experiment [14], the system named is Human immunodeficiency virus 2. Kind of experiment: Inhibitory activity against human immunodeficiency virus type 2 (HIV-2) induced cytopathogenicity in MT-4 cells. Conditions: Human immunodeficiency virus 2, MT4. The experiment is classed as functional, organism-based.

Structures are written as SMILES. ≈ marks a conversion by molar mass, not a printed value.

In the case of `Nc1nc(N)c2nc(Br)n(CCOCP(=O)(O)O)c2n1`, the EC50 was 2.43 µg/mL (≈ 6.62 µM) in experiment [1]; 20 µg/mL (≈ 54.5 µM) in experiment [2]; 20 µg/mL (≈ 54.5 µM) in experiment [3]; 20 µg/mL (≈ 54.5 µM) in [4]; 8 µg/mL (≈ 21.8 µM) in experiment [5]; 12 µg/mL (≈ 32.7 µM) in experiment [6]. The EC50 is 7 µg/mL (≈ 19.1 µM) in experiment [7]; 20 µg/mL (≈ 54.5 µM) in [8]; over 100 µg/mL in experiment [9]; 70 µg/mL (≈ 191 µM) in experiment [10]; over 100 µg/mL in experiment [11]; 300 µg/mL (≈ 817 µM) in experiment [12].
`CC(C)OP(=O)(COCCn1cnc2c(N)nc(N)nc21)OC(C)C`: the EC50 in [2] was over 400 µg/mL; in experiment [13] it was over 100 µg/mL; in experiment [3], 89 µg/mL (≈ 239 µM); in experiment [4] it was 240 µg/mL (≈ 645 µM); in [5], 2 µg/mL (≈ 5.37 µM); in experiment [6], 2 µg/mL (≈ 5.37 µM). Also, the EC50 was 240 µg/mL (≈ 645 µM) in [7], 240 µg/mL (≈ 645 µM) in [8], over 100 µg/mL in experiment [9] and 240 µg/mL (≈ 645 µM) in experiment [10].
Take `CC(C)CCCCCOP(=O)(O)COCCn1cnc2c(O)nc(N)nc21`: the EC50 in experiment [2] is 240 µg/mL (≈ 598 µM); in [13], over 100 µg/mL; in [3], 240 µg/mL (≈ 598 µM); in experiment [4], 240 µg/mL (≈ 598 µM); in experiment [5] it was over 50 µg/mL; in experiment [6] it was over 50 µg/mL. Besides, the EC50 is 240 µg/mL (≈ 598 µM) in experiment [7], 240 µg/mL (≈ 598 µM) in experiment [8], 240 µg/mL (≈ 598 µM) in experiment [10] and over 100 µg/mL in [14].
Turning to `CCOP(=O)(O)COCCn1cnc2c(O)nc(N)nc21`, the EC50 in experiment [1] is 0.24 µg/mL (≈ 0.757 µM); in experiment [2], 0.7 µg/mL (≈ 2.21 µM); in experiment [13], 2.6 µg/mL (≈ 8.2 µM); in experiment [3], 2 µg/mL (≈ 6.3 µM); in experiment [4], 2 µg/mL (≈ 6.3 µM); in [5], 0.15 µg/mL (≈ 0.473 µM). Moreover, the EC50 in experiment [6] came to 0.15 µg/mL (≈ 0.473 µM); in [7] it was 2 µg/mL (≈ 6.3 µM); in [8], 2 µg/mL (≈ 6.3 µM); in experiment [10], 2 µg/mL (≈ 6.3 µM); in experiment [12], 20 µg/mL (≈ 63 µM).
In the case of `Nc1nc(=O)n(CCOCP(=O)(O)O)cc1Br`, the EC50 was 19.2 µg/mL (≈ 58.5 µM) in [1]; 150 µg/mL (≈ 457 µM) in experiment [2]; 70 µg/mL (≈ 213 µM) in [3]; 70 µg/mL (≈ 213 µM) in experiment [4]; 30 µg/mL (≈ 91.4 µM) in [5]; 33 µg/mL (≈ 101 µM) in experiment [6]. In addition, the EC50 in experiment [7] was 40 µg/mL (≈ 122 µM); in experiment [8], 20 µg/mL (≈ 61 µM); in [9], over 100 µg/mL; in experiment [10] it was 100 µg/mL (≈ 305 µM); in [11], over 100 µg/mL; in [12] it was over 400 µg/mL.
Take `O=P(O)(O)COCCn1cnc2c(S)ncnc21`: the EC50 in [1] was over 200 µg/mL; in experiment [2], over 400 µg/mL; in experiment [3], over 400 µg/mL; in experiment [4], over 400 µg/mL; in experiment [5] it was 25 µg/mL (≈ 86.1 µM); in experiment [6] it was 20 µg/mL (≈ 68.9 µM). The EC50 is over 400 µg/mL in [7]; over 400 µg/mL in experiment [8]; over 100 µg/mL in [9]; over 400 µg/mL in experiment [10]; over 100 µg/mL in experiment [11]; over 400 µg/mL in [12].
`NC1=NC2N=CC=NC2C(=O)N1CCOCP(=O)(O)O` (stereo unspecified): the 50% effective concentration (EC50) was 26.5 µg/mL (≈ 87.4 µM) in experiment [1]; 70 µg/mL (≈ 231 µM) in experiment [2]; 150 µg/mL (≈ 495 µM) in experiment [3]; 70 µg/mL (≈ 231 µM) in experiment [4]; over 50 µg/mL in experiment [5]; over 50 µg/mL in experiment [6]. Moreover, the EC50 in experiment [7] is 150 µg/mL (≈ 495 µM); in experiment [8] it was 70 µg/mL (≈ 231 µM); in experiment [9], over 100 µg/mL; in experiment [10], 150 µg/mL (≈ 495 µM); in [11], over 100 µg/mL; in experiment [12], 200 µg/mL (≈ 660 µM).
Consider `CC(C)OP(=O)(COCCn1c(Br)nc2c(N)nc(N)nc21)OC(C)C`, for which the EC50 is over 40 µg/mL in [1]; over 400 µg/mL in experiment [2]; over 400 µg/mL in experiment [3]; 300 µg/mL (≈ 665 µM) in experiment [4]; 25 µg/mL (≈ 55.4 µM) in experiment [5]; 20 µg/mL (≈ 44.3 µM) in [6]. Moreover, the EC50 is over 400 µg/mL in [7]; over 400 µg/mL in experiment [8]; over 100 µg/mL in experiment [9]; over 400 µg/mL in experiment [10]; over 100 µg/mL in experiment [11]; over 400 µg/mL in [12].

What is called EC50 is the concentration that produces a half-maximal response. High values mean weaker potency, low ones greater potency.

The values are drawn from ChEMBL document CHEMBL1132160, “Structure-antiviral activity relationship in the series of pyrimidine and purine N-[2-(2-phosphonomethoxy)ethyl] nucleotide analogues. 1. Derivatives substituted at the carbon atoms of the base” (J Med Chem, 1999).
